Data reported in ChEMBL document CHEMBL1127320, “Dual-action cephalosporins incorporating a 3'-tertiary-amine-linked quinolone” (J Med Chem, 1994).
Values after ≈ are worked out from the molar mass of the structure shown.

Tests used:
Staphylococcus aureus [1] = assay: In vitro minimum inhibitory concentration was measured against Staphylococcus aureus smith strain.; type: functional
[2] = target: T1, Penicillin-binding protein 1A (Escherichia coli K-12) (UniProt P02918); assay: Affinity for penicillin binding protein 1a of Escherichia coli UB1005 (DC0) was evaluated.; set-up: unit not given here
T1 sequence (whole entry): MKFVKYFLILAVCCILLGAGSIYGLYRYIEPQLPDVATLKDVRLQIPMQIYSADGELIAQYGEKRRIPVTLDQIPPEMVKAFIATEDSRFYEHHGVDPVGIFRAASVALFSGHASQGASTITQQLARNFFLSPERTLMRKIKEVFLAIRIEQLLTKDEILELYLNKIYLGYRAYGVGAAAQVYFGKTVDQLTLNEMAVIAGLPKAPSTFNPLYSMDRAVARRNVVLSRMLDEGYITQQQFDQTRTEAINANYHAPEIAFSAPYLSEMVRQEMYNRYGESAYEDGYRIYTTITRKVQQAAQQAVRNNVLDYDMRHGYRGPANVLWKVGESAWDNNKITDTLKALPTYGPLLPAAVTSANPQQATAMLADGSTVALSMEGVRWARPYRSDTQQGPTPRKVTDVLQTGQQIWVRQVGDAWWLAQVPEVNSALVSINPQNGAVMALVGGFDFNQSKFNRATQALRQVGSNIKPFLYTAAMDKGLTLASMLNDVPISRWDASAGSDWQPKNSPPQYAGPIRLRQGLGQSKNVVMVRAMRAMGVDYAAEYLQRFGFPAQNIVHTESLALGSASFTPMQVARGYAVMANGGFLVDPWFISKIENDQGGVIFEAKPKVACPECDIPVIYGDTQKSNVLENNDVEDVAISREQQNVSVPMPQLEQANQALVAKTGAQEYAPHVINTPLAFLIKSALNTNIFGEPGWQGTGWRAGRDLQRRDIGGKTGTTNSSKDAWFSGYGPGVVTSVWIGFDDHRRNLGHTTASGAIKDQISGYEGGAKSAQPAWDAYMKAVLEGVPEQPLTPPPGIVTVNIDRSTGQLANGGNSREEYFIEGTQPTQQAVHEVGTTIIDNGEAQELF
In short: (§1)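 Solubilised membranes from sonicated E. coli UB1005 served as the binding-protein source. Binding was read as inhibition of [14C]penicillin G binding.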

Escherichia coli [3] = assay: In vitro minimum inhibitory concentration was measured against Escherichia coli 257 strain; (</=); type: functional
In short: (§2)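 MICs were determined by agar dilution with 2-fold dilutions giving final 128–0.0156 µg/mL, extended to 0.000977 µg/mL where needed. Streptococci were tested on brain heart infusion agar plus 20 units/mL catalase, Proteus on Mueller-Hinton with 3% agar, and others on Mueller-Hinton agar. Inocula were 100-fold-diluted overnight cultures, about 3 × 10^4 CFU/spot, read after overnight incubation at 36 °C.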

Serratia marcescens = assay: In vitro minimum inhibitory concentration was measured against Serratia marcescens 1071(beta lactamase producer) strain.; type: functional
In short: (§3)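 Streptococci were tested on brain heart infusion agar plus 20 units/mL catalase, Proteus on Mueller-Hinton with 3% agar, and others on Mueller-Hinton agar. Inocula were 100-fold-diluted overnight cultures, about 3 × 10^4 CFU/spot, read after overnight incubation at 36 °C.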

Escherichia coli [4] = assay: In vitro minimum inhibitory concentration was measured against Escherichia coli TEM-1 (Beta lactamase producer) strain.; type: functional; in short: as §3
Enterococcus faecalis = assay: In vitro minimum inhibitory concentration was measured against Enterococcus faecalis ATCC 29212 strain.; type: functional; in short: as §3
[5] = target: T2, Penicillin-binding protein 1B (Escherichia coli K-12) (UniProt P02919); assay: Affinity for penicillin binding protein 1b of Escherichia coli UB1005 (DC0) was evaluated.; set-up: unit not given here; in short: as §1
T2 sequence (whole entry): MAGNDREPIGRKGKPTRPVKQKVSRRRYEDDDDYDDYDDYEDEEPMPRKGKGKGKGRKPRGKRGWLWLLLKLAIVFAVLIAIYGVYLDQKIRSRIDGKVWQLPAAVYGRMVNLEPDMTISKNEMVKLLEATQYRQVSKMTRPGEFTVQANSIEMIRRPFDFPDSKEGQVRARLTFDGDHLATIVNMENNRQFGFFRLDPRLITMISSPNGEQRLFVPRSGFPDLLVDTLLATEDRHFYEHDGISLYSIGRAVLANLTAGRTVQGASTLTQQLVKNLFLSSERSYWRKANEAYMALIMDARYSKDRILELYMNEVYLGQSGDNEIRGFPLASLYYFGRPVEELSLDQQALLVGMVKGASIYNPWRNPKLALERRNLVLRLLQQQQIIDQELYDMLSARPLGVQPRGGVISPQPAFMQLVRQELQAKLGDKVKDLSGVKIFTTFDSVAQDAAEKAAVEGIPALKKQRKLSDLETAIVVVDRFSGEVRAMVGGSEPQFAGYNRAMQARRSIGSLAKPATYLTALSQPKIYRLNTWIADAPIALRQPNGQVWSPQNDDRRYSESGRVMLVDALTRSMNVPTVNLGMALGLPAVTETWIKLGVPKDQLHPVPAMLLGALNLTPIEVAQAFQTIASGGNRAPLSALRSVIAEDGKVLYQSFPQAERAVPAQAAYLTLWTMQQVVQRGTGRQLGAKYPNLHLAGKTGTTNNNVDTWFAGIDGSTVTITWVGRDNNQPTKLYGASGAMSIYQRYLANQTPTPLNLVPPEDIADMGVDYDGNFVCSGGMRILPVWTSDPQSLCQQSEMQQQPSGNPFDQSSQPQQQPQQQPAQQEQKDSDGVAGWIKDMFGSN

Pseudomonas aeruginosa [6] = assay: In vitro minimum inhibitory concentration was measured against Pseudomonas aeruginosa 8780 strain.; type: functional; in short: as §3
[7] = system: Penicillin-binding protein 3 (Escherichia coli); assay: Affinity for penicillin binding protein 3 of Escherichia coli UB1005 (DC0) was evaluated.; set-up: unit not given here
Streptococcus pneumoniae = assay: In vitro minimum inhibitory concentration was measured against Streptococcus pneumoniae 6301 strain; type: functional; in short: as §3
Proteus vulgaris = assay: In vitro minimum inhibitory concentration was measured against Proteus vulgaris 1028BC (beta lactamase producer) strain.; type: functional; in short: as §3
Staphylococcus aureus [8] = assay: In vitro minimum inhibitory concentration was measured against Staphylococcus aureus 67-0 (Methicillin resistant) strain.; type: functional
Escherichia coli [9] = assay: Minimum inhibitory concentration for DC2, a permeability mutant; in short: as §2
[10] = target: T3, Peptidoglycan D,D-transpeptidase MrdA (Escherichia coli K-12) (UniProt P0AD65); assay: Affinity for penicillin binding protein 2 of Escherichia coli UB1005 (DC0) was evaluated.; set-up: unit not given here; in short: as §1
T3 sequence (whole entry): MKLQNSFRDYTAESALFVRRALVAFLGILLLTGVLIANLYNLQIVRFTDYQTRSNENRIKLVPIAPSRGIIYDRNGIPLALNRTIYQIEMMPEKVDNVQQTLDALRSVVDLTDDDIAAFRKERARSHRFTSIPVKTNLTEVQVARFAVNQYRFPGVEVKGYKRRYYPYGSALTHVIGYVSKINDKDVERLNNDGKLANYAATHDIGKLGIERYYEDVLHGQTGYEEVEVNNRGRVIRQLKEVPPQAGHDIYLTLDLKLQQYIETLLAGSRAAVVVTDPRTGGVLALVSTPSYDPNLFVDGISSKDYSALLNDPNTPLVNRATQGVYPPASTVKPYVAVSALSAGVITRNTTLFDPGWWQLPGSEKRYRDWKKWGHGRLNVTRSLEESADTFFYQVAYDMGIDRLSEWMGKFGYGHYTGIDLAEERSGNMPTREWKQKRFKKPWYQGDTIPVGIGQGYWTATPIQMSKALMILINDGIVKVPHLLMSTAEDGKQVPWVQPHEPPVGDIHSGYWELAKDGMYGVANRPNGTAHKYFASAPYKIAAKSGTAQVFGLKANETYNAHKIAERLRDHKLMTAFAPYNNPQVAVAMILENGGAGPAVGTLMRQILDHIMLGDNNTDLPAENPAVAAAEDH

Staphylococcus aureus [11] = assay: In vitro minimum inhibitory concentration was measured against Staphylococcus aureus 753 (Methicillin resistant) strain.; type: functional
Streptococcus pyogenes = assay: In vitro minimum inhibitory concentration was measured against Streptococcus pyogenes 4 strain.; type: functional; in short: as §3
Micrococcus luteus = assay: In vitro minimum inhibitory concentration was measured against Micrococcus luteus ATCC 9341 strain.; type: functional; in short: as §3
Enterobacter cloacae [12] = assay: In vitro minimum inhibitory concentration was measured against Enterobacter cloacae 5699 strain.; type: functional
[13] = Half life was measured as degradation by HPLC analysis.; type: ADME
Pseudomonas aeruginosa [14] = assay: In vitro minimum inhibitory concentration was measured against Pseudomonas aeruginosa 18S/H strain.; type: functional; in short: as §3
Klebsiella pneumoniae = assay: In vitro minimum inhibitory concentration was measured against Klebsiella pneumoniae A strain.; type: functional; in short: as §3
Citrobacter freundii = assay: In vitro minimum inhibitory concentration was measured against Citrobacter freundii BS-16 (beta lactamase producer) strain.; type: functional; in short: as §2
Escherichia coli [15] = assay: In vitro minimum inhibitory concentration was measured against Escherichia coli ATCC 25922 strain.; (</=); type: functional; in short: as §2
Enterobacter cloacae [16] = assay: In vitro minimum inhibitory concentration was measured against Enterobacter cloacae p99 (beta lactamase producer) strain.; type: functional
Proteus mirabilis = assay: In vitro minimum inhibitory concentration was measured against Proteus mirabilis 90 strain.; type: functional; in short: as §3
Escherichia coli [17] = assay: In vitro minimum inhibitory concentration was measured against Escherichia coli 257 strain.; type: functional; in short: as §3
Escherichia coli [18] = assay: Minimum inhibitory concentration against E. coli UB1005 (DC0)
[19] = system: Penicillin-binding protein 3 (Escherichia coli); assay: Affinity for penicillin binding protein 3 of Escherichia coli UB1005 (DC0) was evaluated.; (</=)

SMILES | Binding affinity [2] | MIC (Escherichia coli [4]) [µg/mL] | Binding affinity [5] | MIC (Streptococcus pneumoniae) [µg/mL] | MIC (Proteus vulgaris) [µg/mL] | MIC (Escherichia coli [9]) [µg/mL] | Binding affinity [10] | MIC (Streptococcus pyogenes) [µg/mL] | MIC (Micrococcus luteus) [µg/mL] | MIC (Citrobacter freundii) [µg/mL] | MIC (Enterobacter cloacae [16]) [µg/mL] | further results
CCN1CCN(C(=O)N[C@@H](C(=O)N[C@@H]2C(=O)N3C(C(=O)O)=C(CN4CCN(c5cc6c(cc5F)c(=O)c(C(=O)O)cn6C5CC5)CC4)CS[C@H]23)c2ccc(O)cc2)C(=O)C1=O | > 100 | 0.031 (≈ 0.036 µM) | > 100 | 0.125 (≈ 0.145 µM) | 0.063 (≈ 0.0732 µM) | 0.25 (≈ 0.29 µM) | > 100 | 0.125 (≈ 0.145 µM) | 0.5 (≈ 0.581 µM) | 0.063 (≈ 0.0732 µM) | ≤ 0.016 | MIC (Staphylococcus aureus [1]): 2 µg/mL (≈ 2.32 µM); MIC (Escherichia coli [3]): < 0.016 µg/mL; MIC (Serratia marcescens): 0.25 µg/mL (≈ 0.29 µM); MIC (Enterococcus faecalis): 16 µg/mL (≈ 18.6 µM); MIC (Pseudomonas aeruginosa [6]): 8 µg/mL (≈ 9.29 µM); Binding affinity [7]: 2; MIC (Staphylococcus aureus [8]): 16 µg/mL (≈ 18.6 µM); MIC (Staphylococcus aureus [11]): 2 µg/mL (≈ 2.32 µM); MIC (Enterobacter cloacae [12]): 0.125 µg/mL (≈ 0.145 µM); half-life [13]: 60 h; MIC (Pseudomonas aeruginosa [14]): 2 µg/mL (≈ 2.32 µM); MIC (Klebsiella pneumoniae): 0.5 µg/mL (≈ 0.581 µM); MIC (Escherichia coli [15]): < 0.016 µg/mL; MIC (Proteus mirabilis): 1 µg/mL (≈ 1.16 µM)
O=C(O)C1=C(CN2CCN(c3cc4c(cc3F)c(=O)c(C(=O)O)cn4C3CC3)CC2)CS[C@@H]2[C@H](NC(=O)[C@H](O)c3ccccc3)C(=O)N12 | 100 | 0.125 (≈ 0.184 µM) | > 100 | 0.063 (≈ 0.093 µM) | 0.063 (≈ 0.093 µM) | 2 (≈ 2.95 µM) | > 100 | 0.031 (≈ 0.0457 µM) | 0.031 (≈ 0.0457 µM) | 0.125 (≈ 0.184 µM) | 0.031 (≈ 0.0457 µM) | MIC (Escherichia coli [17]): 0.125 µg/mL (≈ 0.184 µM); MIC (Escherichia coli [18]): 4 µg/mL (≈ 5.9 µM); Binding affinity [19]: < 0.1
